TAAR1 antagonist: human TAAR1 antagonism | Q96RJ0 | CHO RD-HGA16 TAAR1, Fluo-8 calcium fluorescence, antagonist | inhibition, % at 3 µM | hit rate 1.5% among 360,000;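 active = inhibition above a per-plate cutoff, the mean inhibition of test compounds on that plate plus 3 SD, cut at about 49% in these data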;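 also: 0% = DMSO plus EC80 beta-PEA response and 100% = DMSO alone without agonist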
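System: RD-HGA16 CHO cells with stable hTAAR1 and Gα16 | Probe or stimulus: EC80 β-phenethylamine stimulus | Dosing: 3 µM, single point | Times: Dye loading 75 min at 37 °C, then 30 min room temperature | Measured by: Fluo-8 calcium-sensitive fluorescence | Read-out basis: % inhibition of agonist calcium response | Replicates: n of 1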
M4 ag: agonists of human muscarinic M4 receptor (CHRM4) | P08173 | CHO-K1 hM4/Gqi5, Fluo-8 calcium fluorescence; vehicle 0%, full acetylcholine response 100% | activation, % at 3 µM | hit rate 0.14% among 360,000 | AID 624127;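 active = activation above the run mean over all test wells plus 3 SD, cut at about 32% in these data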;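 also: peak over basal fluorescence ratio per well then scaled between controls; 0% = DMSO wells and 100% = acetylcholine at EC100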
Target sequence (P08173 whole entry, looked up): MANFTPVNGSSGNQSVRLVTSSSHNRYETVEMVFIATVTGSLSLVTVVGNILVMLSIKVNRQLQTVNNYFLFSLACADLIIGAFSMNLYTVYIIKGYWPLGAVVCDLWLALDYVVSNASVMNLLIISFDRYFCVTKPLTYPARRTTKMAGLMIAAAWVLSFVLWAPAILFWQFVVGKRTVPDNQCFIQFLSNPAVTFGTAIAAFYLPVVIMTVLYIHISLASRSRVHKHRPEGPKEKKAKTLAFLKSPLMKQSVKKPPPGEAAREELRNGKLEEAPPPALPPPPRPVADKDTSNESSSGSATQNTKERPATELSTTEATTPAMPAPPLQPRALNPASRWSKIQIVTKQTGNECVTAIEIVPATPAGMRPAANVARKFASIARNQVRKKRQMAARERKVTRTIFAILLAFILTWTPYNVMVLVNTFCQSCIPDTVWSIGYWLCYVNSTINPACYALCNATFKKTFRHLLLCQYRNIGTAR
M4 antag: blocks acetylcholine activation of human M4 receptor | P08173 | CHO-hM4 cells, ACh EC80, Fluo-8 calcium fluorescence | inhibition, % at 3 µM | hit rate 0.73% among 360,000 | AID 624125;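 active = inhibition above its plate's cutoff, the mean inhibition of sample wells plus 3 SD, cut at about 27% in these data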;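 also: 0% = acetylcholine EC80 with DMSO and 100% = DMSO without agonist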
TAAR1 agonist: human TAAR1 agonism. Q96RJ0. CHO RD-HGA16 TAAR1, Fluo-8 calcium fluorescence; vehicle wells 0%, saturating PEA agonist 100%. activation, % at 3 µM. hit rate 0.99% among 360,000;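 active = activation above the mean activation of all test compounds in the run plus 3 SD, cut at about 38% in these data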
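System: CHO-derived RD-HGA16 cells with stable Gα16 and human TAAR1. Times: 17-24 h plating, Fluo-8 75 min 37 °C, 30 min RT. Measured by: calcium-sensitive Fluo-8 signal, excitation 470-495, emission 515-575 nm. Read-out basis: % activation relative to PEA EC100 response. Control set: DMSO and PEA EC100. Repeats: no replicates (n 1).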
M4 PAM: CHRM4 positive allosteric modulation; CHO-K1 hM4/Gqi5, Fluo-8 calcium fluorescence, ACh EC20; 0% = ACh EC20, 100% = maximal ACh; hit rate 0.4% among 360,000; P08173; AID 624126; activation, % at 3 µM;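 active = activation above its plate's cutoff, the mean activation of sample wells plus 3 SD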
nonsel antag count: nonselective antagonist in TAAR1 antagonist counter-screen. shares compounds with TAAR1 antagonist. counterscreen cell line, calcium fluorescence, antagonist mode. inhibition, % at 3 µM. hit rate 77% among 2,400. AID 651780; in the data active = inhibition above about 22%;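 also: CHO-Ga16 host cells stimulated with ATP at an EC80 level; 0% = agonist EC80 plus vehicle and 100% = vehicle without agonist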
TAAR1 ant conf: confirmation of human TAAR1 antagonists. shares compounds with TAAR1 antagonist. TAAR1-expressing cells, fluorescence antagonist read-out. inhibition, % at 3 µM. hit rate 40% among 2,400; in the data active = inhibition above about 49%;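 also: CHO-Ga16 host cells challenged with agonist PEA near its EC80; 0% = agonist at EC80 plus vehicle and 100% = vehicle with no agonist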
Ga16 nonsel ag: nonselective Ga16 agonist in TAAR1 antagonist counter-screen. shares compounds with TAAR1 antagonist. activation, % at 3 µM. hit rate 18% among 2,400. Ga16-expressing cells, calcium fluorescence, agonist counterscreen. AID 651953; in the data active = activation above about 12%;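 also: 0% = vehicle wells and 100% = saturating stimulus response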
TAAR1 ag counter: counter-screen for human TAAR1 antagonists: TAAR1 agonists. shares compounds with TAAR1 antagonist. hTAAR1 cell line, fluorescence activation, agonist mode. activation, % at 3 µM. hit rate 2% among 2,400. AID 651955; in the data active = activation above about 37%;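 also: CHO cells stably expressing TAAR1 with calcium dye readout; 0% = DMSO vehicle and 100% = full agonist response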
* marks the source's active call; other numbers are inactive results; . = not tested or not shown; ! = not active in a repeat. Shown are actives, neighbours in structure and some others; about 3% of the full set was active somewhere.

SMILES	TAAR1 antagonist	M4 ag	M4 antag	TAAR1 agonist	M4 PAM	nonsel antag count	TAAR1 ant conf	Ga16 nonsel ag	TAAR1 ag counter
O=C(N/N=C/c1ccco1)c1cc([N+](=O)[O-])cc([N+](=O)[O-])c1	-1.4	0.7	-0.7	7.0	12.3	.	.	.	.
Cc1cccc(NC(=O)c2oc3ccc(S(=O)(=O)N4CCOCC4)cc3c2C)c1C	58.2*	18.1	28.7*	18.0	-19.7	31.5*	51.2*	9.4	9.2
Cc1cccc(C(CC(=O)NCc2ccco2)c2ccccc2)c1O (stereo unspecified)	5.8	0.3	-5.9	1.1	3.0	.	.	.	.
COc1cc(NC(=O)c2csc(-c3ccncc3)n2)cc(C(=O)Nc2cccc(C(F)(F)F)c2)c1	73.6*	3.2	-1.1	9.3	-0.5	34.8*	55.2*	6.3	4.9
CC1(C)c2[nH]c3ccccc3c2C[C@H]2C(=O)N(Cc3cccc(F)c3)C(=O)N21	19.4	6.4	4.1	11.8	4.2	.	.	.	.
COc1cc(/C=N/NC(=O)c2cccnc2)ccc1OC(=O)c1ccc2c(c1)OCO2	54.3*	14.1	-3.0	20.0	-9.8	26.4*	29.4	9.2	17.3
CCN(CC(=O)Nc1c(F)cccc1F)C(=O)c1cc(-c2cccs2)nn1-c1ccccc1	72.2*	20.4	15.8	9.2	-5.2	26.7*	44.4	10.0	9.4
Cc1ccc(NS(=O)(=O)c2ccc3c(c2)CCC(=O)N3)cc1C	103.1*!	6.4	3.4	2.9	-2.2	5.0	7.1	1.9	4.5
C/C(=N\Nc1nc2ccccc2s1)c1ccc(Br)s1	4.8	-0.9	2.1	3.7	-7.7	.	.	.	.
CCN(CC(=O)Nc1ccc(OC)cc1)C(=O)c1ccc(NS(=O)(=O)c2ccc(C(C)=O)cc2)cc1	-10.8	0.2	-3.8	0.9	9.1	.	.	.	.
O=C(CSc1nc(-c2ccccc2)cs1)NC(=O)NCc1ccco1	54.0*	10.2	-3.4	7.2	-2.7	30.0*	41.5	5.2	1.8
COc1ccc(Cc2nnc(NC(=O)Cc3cccs3)s2)cc1OC	57.4*	0.9	4.0	-0.6	0.8	6.5	2.3	0.3	8.4
NC(=O)c1ccsc1NC(=O)COC(=O)COc1ccccc1[N+](=O)[O-]	45.9	19.9	0.7	16.9	-6.1	.	.	.	.
COc1ccc(-c2cn(Cc3ccc4ccccc4c3)nn2)cc1	106.3*	3.3	5.1	30.5	12.9	46.3*	80.7*	9.6	14.5
COc1ccc(C(CCNCc2ccc(OC(C)C)cc2)C(C)C)cc1 (stereo unspecified)	11.0	26.5	23.3	23.2	-18.5	.	.	.	.
Oc1ccc(-c2csc(NCc3ccco3)n2)cc1	104.0*	-1.3	0.1	-1.9	4.2	-2.6	-2.1	0.3	-3.6
Cc1ccc(C)c(N(CC(=O)Nc2ccccc2C(=O)NCc2ccco2)S(=O)(=O)c2ccccc2)c1	78.8*	9.8	12.2	7.8	-13.0	34.9*	58.0*	5.7	8.2
O=C(NCC(F)(F)F)C1C(=O)Nc2ccccc2C(=O)N1Cc1ccccc1 (stereo unspecified)	-6.0	2.3	-3.4	-0.4	-0.3	.	.	.	.
O=C(CN1C(=O)NC2(CCCC2)C1=O)Nc1nc(-c2ccc(F)cc2)cs1	51.0*	9.7	-5.4	24.2	-6.5	23.4*	32.7	9.8	16.5
CC1(C(=O)Nc2cccc3ncccc23)CCN1C(=O)Cc1ccc(-c2ccccc2)cc1 (stereo unspecified)	67.3*	15.5	8.2	10.1	-10.0	28.8*	45.6	9.1	6.8
COc1ccc(C(=O)Oc2cc(N)n(S(=O)(=O)c3ccccc3)n2)cc1	3.3	9.5	-8.9	1.9	-3.5	.	.	.	.
C[C@@H]1COc2cc(N3CCC[C@@H]3CO)ccc2S(=O)(=O)N1	-5.0	0.0	-8.5	0.3	-0.1	.	.	.	.
O=C(COc1ccccc1Cl)NC(=S)Nc1ccc(CN2CCOCC2)cc1	73.4*	13.7	6.7	12.2	-25.8	46.7*	51.3*	11.0	11.5
COc1ccc(OC)c(NC(=O)c2cccc(N3C(=O)C4C5C=CC(C6CC56)C4C3=O)c2)c1 (stereo unspecified)	75.0*	13.7	1.6	11.0	-9.7	46.2*	61.9*	13.2*	10.2
COc1ccc(S(=O)(=O)N(C)C[C@H]2Oc3c(cccc3N(C)C)C(=O)N([C@H](C)CO)C[C@@H]2C)cc1	6.9	2.3	-8.3	17.6	5.7	.	.	.	.
SMILES	TAAR1 antagonist	M4 ag	M4 antag	TAAR1 agonist	M4 PAM	nonsel antag count	TAAR1 ant conf	Ga16 nonsel ag	TAAR1 ag counter
C[C@@H]1CN([C@@H](C)CO)C(=O)CCCn2cc(nn2)CO[C@H]1CN(C)C(=O)Nc1ccc(N2CCN(C)CC2)cc1	-13.0	.	.	3.9	.	.	.	.	.
CC1Cc2nc(SCC(=O)c3ccccc3)n(Cc3ccccc3)c(=O)c2S1 (stereo unspecified)	19.6	4.1	-2.5	2.7	-5.0	.	.	.	.
COc1ccc(-n2nc(C(=O)NCC(=O)N3CCC(C)CC3)c3ccccc3c2=O)cc1Cl	48.6*	15.5	-19.4	3.4	-3.6	17.3	34.7	5.4	1.5
O=C(CCCCCNc1nc(=S)[nH]c2ccccc12)NCc1ccccc1Cl	-4.2	.	.	7.2	.	.	.	.	.
CNC(=O)c1ccsc1NC(=O)C1CCN(S(=O)(=O)c2ccc(Cl)s2)CC1	58.2*	17.1	-3.1	11.8	-3.8	29.1*	47.4	15.1*	29.6
CCOC(=O)c1c(C)[nH]c(C)c1C(=O)CSc1nc2ccccc2c(=O)n1-c1ccccc1C	56.8*	8.3	-10.2	13.8	-2.7	26.0*	47.2	7.1	13.8
CCCN(CC1CC1)C(=O)COC(=O)c1ccc(CNS(=O)(=O)c2ccc(F)c(Cl)c2)cc1	18.4	1.6	2.3	3.6	-2.6	.	.	.	.

Bioassay records deposited in PubChem by The Scripps Research Institute Molecular Screening Center.
